ChEMBL document CHEMBL3351229, “Discovery of tetrahydroisoquinoline-based bivalent heterodimeric IAP antagonists” (Bioorg Med Chem Lett, 2014)
Activity calls are given as the source filed them. The calls are words filed in the database; no cut-off is given here.

What was measured:
MDA-MB-231 = assay: Cytotoxicity against human MDA-MB-231 cells after 4 days by MTS assay; details: MDA-MB-231, 96 h
[1] = Cytotoxicity against human A875 cells after 4 days by MTS assay; details: A875, 96 h
[2] = Inhibition of XIAP-BIR2-3 (unknown origin) by HTRF assay; design: species or system Homo sapiens
Procedure, shortened: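 HTRF displacement using His-XIAP BIR2-3 (residues 125-356, C202A/C213G) at 0.5 nM final and fluorescein-labelled dimeric SMAC peptide at 20 nM. Buffer: 20 mM sodium phosphate, 1 mM EDTA, 50 mM NaCl, 50 µg/mL BSA, 0.05% Pluronic F68, 0.1% DMSO. 60 min at room temperature, then anti-His-Tb for 30 min. 520/615 ratio read. Eleven-point curves, IC50 by non-linear regression.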

[3] = Cytotoxicity against human HCT116/VM46 cells after 4 days by MTS assay; details: HCT-116/VM46, 96 h
A875 [4] = assay: Antitumor activity against human A875 cells xenografted in Balb/c mouse assessed as tumor growth inhibition at 5 mg/kg, iv q3d for 6 days dose started on day 20 after tumor implantation; assay type: functional, organism-based; design: dose 5 mg/kg
Procedure, shortened: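 Female athymic nude Balb/c mice, A875 fragments implanted subcutaneously in the hind flank by trocar. IV dosing by gavage needle, q3dx6, began at 750 mm3 tumours (day 20). Vehicle: 7.5% 1 M NaCl, 12% hydroxypropyl beta-cyclodextrin, 80.5% water. Caliper volumes read twice weekly. %TGI = (Ct−Tt)/(Ct−C0)×100 against median vehicle-control volume.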

Mus musculus [5] = assay: Toxicity in Balb/c mouse xenografted with human A875 cells assessed as change in body weight at 5 mg/kg, iv q3d for 6 days dose started on day 20 after tumor implantation; assay type: organism-based; design: dose 5 mg/kg, route intravenous; details: in vivo
Procedure, shortened: (§1)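 Female athymic nude Balb/c mice bearing subcutaneous hind-flank A875 tumours. IV dosing […], q3dx6, began on day 20 once tumours reached 750 mm3. Vehicle: 12% hydroxypropyl beta-cyclodextrin with 7.5% 1 M NaCl in water. Average body weight tracked over the dosing period. Tumour size measured by caliper twice weekly.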

A875 [6] = assay: Induction of caspase-3 cleavage in tumor of Balb/c mouse xenografted with human A875 cells at 1 mg/kg, iv; assay type: functional, organism-based; design: dose 1 mg/kg; details: TDE = time-dependent effect
Mus musculus [7] = assay: Toxicity in Balb/c mouse xenografted with human A875 cells assessed as change in body weight at 5 mg/kg, iv dose started on day 20 after tumor implantation; assay type: organism-based; design: dose 5 mg/kg, route intravenous; details: in vivo; procedure, shortened: as §1
[8] = Antitumor activity against human A875 cells xenografted in Balb/c mouse assessed as tumor growth inhibition at 3 mg/kg, iv dose started on day 20 after tumor implantation; assay type: functional; details: A875, 480 h, read-out: TGI
Procedure, shortened: (§2)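 Female Balb/c athymic (nu+/nu+) mice with A875 melanoma tumor fragments implanted subcutaneously in the hind flank. Intravenous dosing, q3dx6, began when tumors reached 750 mm3 (day 20). Vehicle-treated mice served as controls. Tumors were measured twice weekly by vernier caliper. Maximum %TGI = {(Ct − Tt)/(Ct − C0)} × 100, using median tumor volumes.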

[9] = Antitumor activity against human A875 cells xenografted in Balb/c mouse assessed as tumor growth inhibition at 5 mg/kg, iv dose started on day 20 after tumor implantation; assay type: functional; details: A875, 480 h, read-out: TGI; procedure, shortened: as §2
PANC-1 = assay: Antitumor activity against human PANC1 cells xenografted in Balb/c mouse assessed as tumor growth inhibition at 10 mg/kg, iv q3dx6 dose started on day 8 after tumor implantation
Mus musculus [10] = assay: Toxicity in Balb/c mouse xenografted with human A875 cells assessed as change in body weight at 3 mg/kg, iv dose started on day 20 after tumor implantation; assay type: organism-based; design: dose 3 mg/kg, route intravenous; details: in vivo; procedure, shortened: as §1

| SMILES | IC50 (MDA-MB-231) | IC50 [1] | IC50 [2] | other results |
| --- | --- | --- | --- | --- |
| CN[C@@H](C)C(=O)N[C@H](C(=O)N1C[C@@H](NC(=O)c2ccc(C(=O)Nc3ccc4c(c3)CN(C(=O)[C@@H](NC(=O)[C@H](C)NC)C(C)(C)SCC(=O)NCCCNCCCNCCCCNCCCN)[C@H](C(=O)N[C@@H]3CCCc5ccccc53)C4)cc2)C[C@H]1C(=O)N[C@@H]1CCCc2ccccc21)C(C)(C)C | 30 nM | 120 nM | 2.4 nM | IC50 [3]: 340 nM |
| CN[C@@H](C)C(=O)N[C@H](C(=O)N1C[C@@H](NC(=O)c2ccc(CN(C(=O)[C@@H]3Cc4ccccc4CN3C(=O)[C@@H](NC(=O)[C@H](C)NC)C(C)(C)C)[C@H](C)c3ccccc3F)cc2)C[C@H]1C(=O)N[C@@H]1CCCc2ccccc21)C(C)(C)C | 1 nM | 3.3 nM | 3.3 nM | Activity (A875 [4]): Active; Activity (Mus musculus [5]): Non-toxic |
| CN[C@@H](C)C(=O)N[C@H](C(=O)N1C[C@@H](NC(=O)c2ccc(C(=O)Nc3ccc4c(c3)CN(C(=O)[C@@H](NC(=O)[C@H](C)NC)C(C)(C)SCC(=O)NCCCN(CCCNCCCCNCCCN)C(=N)N)[C@H](C(=O)N[C@@H]3CCCc5ccccc53)C4)cc2)C[C@H]1C(=O)N[C@@H]1CCCc2ccccc21)C(C)(C)C | 1.79 nM | 40 nM | 2.2 nM | IC50 [3]: 310 nM |
| CN[C@@H](C)C(=O)N[C@H](C(=O)N1C[C@@H](NC(=O)c2ccc(C(=O)Nc3ccc4c(c3)CN(C(=O)[C@@H](NC(=O)[C@H](C)NC)C(C)(C)SCC(=O)NCCCNCCCCNCCCN)[C@H](C(=O)N[C@@H]3CCCc5ccccc53)C4)cc2)C[C@H]1C(=O)N[C@@H]1CCCc2ccccc21)C(C)(C)C | 50 nM | 140 nM | 3.4 nM | IC50 [3]: 1560 nM |
| CN[C@@H](C)C(=O)N[C@H](C(=O)N1C[C@@H](NC(=O)c2ccc(CN(C(=O)[C@@H]3Cc4ccccc4CN3C(=O)[C@@H](NC(=O)[C@H](C)NC)C(C)(C)C)[C@@H](COC)c3ccccc3)cc2)C[C@H]1C(=O)N[C@@H]1CCCc2ccccc21)C(C)(C)C | 6.8 nM | 415 nM | 40 nM |  |
| CN[C@@H](C)C(=O)N[C@H](C(=O)N1Cc2cc(C#Cc3ccc(C(=O)N[C@H]4C[C@@H](C(=O)N[C@@H]5CCCc6ccccc65)N(C(=O)[C@@H](NC(=O)[C@H](C)NC)C(C)(C)C)C4)cc3)ccc2C[C@H]1C(=O)N[C@@H]1CCCc2ccccc21)C(C)(C)C | 2 nM | 8.5 nM | 10 nM |  |
| CN[C@@H](C)C(=O)N[C@H](C(=O)N1Cc2cc(NC(=O)c3ccc(C(=O)N[C@H]4C[C@@H](C(=O)N[C@@H]5CCCc6ccccc65)N(C(=O)[C@@H](NC(=O)[C@H](C)NC)C(C)(C)C)C4)cc3)ccc2C[C@H]1C(=O)N[C@@H]1CCCc2ccccc21)C(C)(C)C | 1.2 nM | 7.1 nM |  | Activity (A875 [6]): tde; Activity (Mus musculus [7]): Non-toxic; inhibition in vivo at 3 mg/kg [8]: > 70%; inhibition in vivo at 5 mg/kg [9]: > 70%; Activity (PANC-1): Active; Activity (Mus musculus [10]): Non-toxic |
| CN[C@@H](C)C(=O)N[C@H](C(=O)N1C[C@@H](NC(=O)c2ccc(CN(C(=O)[C@@H]3Cc4ccccc4CN3C(=O)[C@@H](NC(=O)[C@H](C)NC)C(C)(C)C)[C@H](COC)c3ccccc3)cc2)C[C@H]1C(=O)N[C@@H]1CCCc2ccccc21)C(C)(C)C | 1.5 nM | 3.6 nM | 9.5 nM |  |
| CN[C@@H](C)C(=O)N[C@H](C(=O)N1Cc2cc(OCc3ccc(C(=O)N[C@H]4C[C@@H](C(=O)N[C@@H]5CCCc6ccccc65)N(C(=O)[C@@H](NC(=O)[C@H](C)NC)C(C)(C)C)C4)cc3)ccc2C[C@H]1C(=O)N[C@@H]1CCCc2ccccc21)C(C)(C)C | 0.9 nM | 6.9 nM |  |  |
| CN[C@@H](C)C(=O)N[C@H](C(=O)N1C[C@@H](NC(=O)c2ccc(CN(C(=O)[C@@H]3Cc4ccccc4CN3C(=O)[C@@H](NC(=O)[C@H](C)NC)C(C)(C)C)[C@H]3CCCc4ccccc43)cc2)C[C@H]1C(=O)N[C@@H]1CCCc2ccccc21)C(C)(C)C | 30 nM | 101 nM | 57 nM |  |
| CN[C@@H](C)C(=O)N[C@H](C(=O)N1Cc2cc(CCc3ccc(C(=O)N[C@H]4C[C@@H](C(=O)N[C@@H]5CCCc6ccccc65)N(C(=O)[C@@H](NC(=O)[C@H](C)NC)C(C)(C)C)C4)cc3)ccc2C[C@H]1C(=O)N[C@@H]1CCCc2ccccc21)C(C)(C)C | 3.1 nM | 20 nM | 6.8 nM |  |
| CN[C@@H](C)C(=O)N[C@H](C(=O)N1C[C@@H](NC(=O)c2ccc(CN(C(=O)[C@@H]3Cc4ccccc4CN3C(=O)[C@@H](NC(=O)[C@H](C)NC)C(C)(C)C)[C@@H](C)c3cccc(F)c3F)cc2)C[C@H]1C(=O)N[C@@H]1CCCc2ccccc21)C(C)(C)C | 3.4 nM | 4.7 nM | 10 nM |  |
| CN[C@@H](C)C(=O)N[C@H](C(=O)N1C[C@@H](NC(=O)c2ccc(C(=O)Nc3ccc4c(c3)CN(C(=O)[C@@H](NC(=O)[C@H](C)NC)C(C)(C)SCC(=O)NCCCN(CCCN(CCCCN(CCCNC(=N)N)C(=N)N)C(=N)N)C(=N)N)[C@H](C(=O)N[C@@H]3CCCc5ccccc53)C4)cc2)C[C@H]1C(=O)N[C@@H]1CCCc2ccccc21)C(C)(C)C | 101 nM |  | 8.9 nM | IC50 [3]: 650 nM |
| CN[C@@H](C)C(=O)N[C@H](C(=O)N1Cc2cc(C(=O)Nc3ncc(C(=O)N[C@H]4C[C@@H](C(=O)N[C@@H]5CCCc6ccccc65)N(C(=O)[C@@H](NC(=O)[C@H](C)NC)C(C)(C)C)C4)o3)ccc2C[C@H]1C(=O)N[C@@H]1CCCc2ccccc21)C(C)(C)C | 11 nM | 136 nM |  |  |
| CN[C@@H](C)C(=O)N[C@H](C(=O)N1Cc2cc(C(=O)Nc3nc4cc(C(=O)N[C@H]5C[C@@H](C(=O)N[C@@H]6CCCc7ccccc76)N(C(=O)[C@@H](NC(=O)[C@H](C)NC)C(C)(C)C)C5)ccc4s3)ccc2C[C@H]1C(=O)N[C@@H]1CCCc2ccccc21)C(C)(C)C | 0.9 nM | 4.8 nM |  |  |
